Data as given in ChEMBL document CHEMBL1158040, “Biological activities and 3D QSAR studies of a series of Delisea pulchra (cf. fimbriata) derived natural products” (J Nat Prod, 2006).
In brackets after ≈: the same amount, converted by molar mass. Activity calls are given as the source filed them. The rule behind the calls is not given here.

Columns and labels:
KB [1] = experiment: Cytotoxicity against vinblastine-sensitive human KB cells; format: functional; settings: read-out: ED50 (the source's name)
Penicillium oxalicum [2] = experiment: Antimicrobial activity against Penicillium oxalicum at 1 ug; format: functional; settings: for zone of inhibition at 1 µg/disc: read-out: IZ
Procedure, shortened: (§1)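 Direct bioautography: each compound is spotted onto TLC plates and the solvent evaporated. The test organism is then grown directly on the plate. Growth inhibition is scored at the spot as active (+) or very active (++). Where a number is given, it is the radius in mm of the inhibition zone around the spot.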

Escherichia coli [3] = experiment: Antimicrobial activity against Escherichia coli at 1 ug; format: functional, organism-based; procedure, shortened: as §1
Penicillium oxalicum [4] = experiment: Antimicrobial activity against Penicillium oxalicum at 0.1 ug; format: functional; settings: for zone of inhibition at 0.1 µg/disc: read-out: IZ; procedure, shortened: as §1
Bacillus subtilis [5] = experiment: Antimicrobial activity against Bacillus subtilis at 0.1 ug; format: functional, organism-based; procedure, shortened: as §1
Micrococcus luteus [6] = experiment: Antimicrobial activity against Micrococcus luteus at 1 ug; format: functional, organism-based; procedure, shortened: as §1
Escherichia coli [7] = experiment: Antimicrobial activity against Escherichia coli at 0.1 ug; format: functional, organism-based; procedure, shortened: as §1
KB [8] = experiment: Cytotoxicity against vinblastine-resistant human KB cells; format: functional; settings: read-out: ED50 (the source's name)
Procedure, shortened: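 The vinblastine-resistant KB-V1 line was tested both with and without added vinblastine in the cultured tumour-cell cytotoxicity panel. Results are reported as ED50.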

Micrococcus luteus [9] = experiment: Antimicrobial activity against Micrococcus luteus at 10 ug; format: functional, organism-based; procedure, shortened: as §1
[10] = Inhibition of TK assessed as residual activity at 200 ug/ml
Procedure, shortened: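 The enzyme was tyrosine kinase p56lck, with test compounds at 200 μg/mL. The read-out is the remaining enzyme activity.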

Micrococcus luteus [11] = experiment: Antimicrobial activity against Micrococcus luteus at 5 ug; format: functional, organism-based; procedure, shortened: as §1
Penicillium oxalicum [12] = experiment: Antimicrobial activity against Penicillium oxalicum at 5 ug; format: functional; settings: for zone of inhibition at 5 µg/disc: read-out: IZ; procedure, shortened: as §1
LNCaP = experiment: Cytotoxicity against human LNCAP cells; format: functional; settings: read-out: ED50 (the source's name)
Plasmodium falciparum [13] = experiment: Antimalarial activity against chloroquine-sensitive Plasmodium falciparum D6 at 10 ug/ml; format: functional
Micrococcus luteus [14] = experiment: Antimicrobial activity against Micrococcus luteus at 0.1 ug; format: functional, organism-based; procedure, shortened: as §1
Bacillus subtilis [15] = experiment: Antimicrobial activity against Bacillus subtilis at 5 ug; format: functional, organism-based; procedure, shortened: as §1
ZR-75-1 = experiment: Cytotoxicity against human ZR-75-1 cells; format: functional; settings: read-out: ED50 (the source's name)
KB [16] = experiment: Cytotoxicity against human KB cells; format: functional; settings: read-out: ED50 (the source's name)
[17] = molecular target: Human immunodeficiency virus type 1 reverse transcriptase (Human immunodeficiency virus 1) (UniProt Q72547); experiment: Inhibition of HIV1 RT at 200 uM
Procedure, shortened: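 HIV-1 reverse transcriptase inhibition was measured in an ELISA-based system.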

Penicillium oxalicum [18] = experiment: Antimicrobial activity against Penicillium oxalicum at 10 ug; format: functional; settings: for zone of inhibition at 10 µg/disc: read-out: IZ; procedure, shortened: as §1
Lu1 = experiment: Cytotoxicity against human Lu1 cells; format: functional; settings: read-out: ED50 (the source's name)
Bacillus subtilis [19] = experiment: Antimicrobial activity against Bacillus subtilis at 10 ug; format: functional, organism-based; procedure, shortened: as §1
Escherichia coli [20] = experiment: Antimicrobial activity against Escherichia coli at 10 ug; format: functional, organism-based; procedure, shortened: as §1
Escherichia coli [21] = experiment: Antimicrobial activity against Escherichia coli at 5 ug; format: functional, organism-based; procedure, shortened: as §1
Bacillus subtilis [22] = experiment: Antimicrobial activity against Bacillus subtilis at 1 ug; format: functional, organism-based; procedure, shortened: as §1
Penicillium oxalicum [23] = experiment: Antimicrobial activity against Penicillium oxalicum at 0.01 ug; format: functional; procedure, shortened: as §1
Plasmodium falciparum [24] = experiment: Antimalarial activity against chloroquine-sensitive Plasmodium falciparum D6; format: functional, organism-based
Procedure, shortened: (§2)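 In vitro growth inhibition of Plasmodium falciparum clones D6 (chloroquine-sensitive) and W2 (chloroquine-resistant); IC50 reported in μg/mL.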

[25] = Selectivity index, ratio of IC50 for human KB cells to IC50 for Plasmodium falciparum D6; format: toxicity, cell-based; settings: KB cells versus Plasmodium falciparum D6, read-out: Ratio IC50
Procedure, shortened: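 Plasmodium falciparum clones were assayed in vitro: D6 (chloroquine-sensitive) and W2 (chloroquine-resistant). IC50 is in μg/mL. The selectivity index is the ratio of the antimalarial to the cytotoxic activity.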

Plasmodium falciparum [26] = experiment: Antimalarial activity against chloroquine-resistant Plasmodium falciparum W2; format: functional, organism-based; procedure, shortened: as §2
[27] = Inhibition of PKC

Activity [10] | Compound | EC50 (KB [1]) | zone of inhibition at 1 µg/disc (Penicillium oxalicum [2]) | Activity (Escherichia coli [3]) | Activity (Penicillium oxalicum [4]) | Activity (Bacillus subtilis [5]) | Activity (Micrococcus luteus [6]) | Activity (Escherichia coli [7]) | EC50 (KB [8]) | Activity (Micrococcus luteus [9]) | Activity (Micrococcus luteus [11]) | zone of inhibition at 5 µg/disc (Penicillium oxalicum [12]) | Activity (Micrococcus luteus [14]) | Activity (Bacillus subtilis [15]) | EC50 (KB [16]) | zone of inhibition at 10 µg/disc (Penicillium oxalicum [18]) | Activity (Bacillus subtilis [19]) | Activity (Escherichia coli [20]) | Activity (Escherichia coli [21]) | Activity (Bacillus subtilis [22]) | further results
86% | CCC[C@@H](OC(C)=O)C1=C(Br)[C@](C)(OC)OC1=O | 5.6 mg/L (≈ 17.4 µM) | 8 mm | inactive | inactive | inactive | inactive | inactive | 4.7 mg/L (≈ 14.6 µM) | Active | Active | 12 mm | inactive | Active | 3.9 mg/L (≈ 12.1 µM) | 16 mm | Active | inactive | inactive | inactive | EC50 (LNCaP): 3.6 mg/L (≈ 11.2 µM); Activity (Plasmodium falciparum [13]): >50%; EC50 (ZR-75-1): 4 mg/L (≈ 12.5 µM); Activity [17]: inactive; EC50 (Lu1): > 20 mg/L
– | CCC[C@@H](O)C1=C(Br)/C(=C\Br)OC1=O [HYDROXYFIMBROLIDE] | 0.2 mg/L (≈ 0.614 µM) | 21 mm | Active | – | Active | Active | – | 1.1 mg/L (≈ 3.37 µM) | Active | Active | 31 mm | inactive | Active | 0.5 mg/L (≈ 1.53 µM) | 28 mm | Active | Active | Active | Active | zone of inhibition at 0.1 µg/disc (Penicillium oxalicum [4]): 6 mm; Activity (Penicillium oxalicum [23]): inactive; EC50 (LNCaP): < 0.1 mg/L; Activity (Plasmodium falciparum [13]): >50%; EC50 (ZR-75-1): 0.3 mg/L (≈ 0.92 µM); Activity [17]: inactive; EC50 (Lu1): 0.6 mg/L (≈ 1.84 µM)
– | CCC[C@@H](OC(C)=O)C1=C(Br)[C@@](C)(OC)OC1=O | 10.7 mg/L (≈ 33.3 µM) | 3 mm | inactive | inactive | inactive | Active | inactive | 2.8 mg/L (≈ 8.72 µM) | Active | Active | 6 mm | inactive | inactive | 5.4 mg/L (≈ 16.8 µM) | 8 mm | inactive | inactive | inactive | inactive | EC50 (LNCaP): 1.7 mg/L (≈ 5.29 µM); Activity (Plasmodium falciparum [13]): >50%; EC50 (ZR-75-1): 2.4 mg/L (≈ 7.47 µM); Activity [17]: inactive; EC50 (Lu1): > 20 mg/L
– | CCC[C@@H](OC(C)=O)C1=C(Br)/C(=C\Br)OC1=O [ACETOXYFIMBROLIDE] | – | 14 mm | inactive | – | inactive | Active | inactive | – | Active | Active | 22 mm | Active | Active | – | 18 mm | Active | inactive | inactive | Active | zone of inhibition at 0.1 µg/disc (Penicillium oxalicum [4]): 6 mm; Activity (Penicillium oxalicum [23]): inactive
1.6% | CCC[C@@H](O)C1=C(Br)/C(=C\Cl)OC1=O | – | – | – | – | – | – | – | – | – | – | – | – | – | – | – | – | – | – | – | –
– | CCCCC1=C(Br)C(OC)(C(Br)Br)OC1=O (centres undefined) | 10.5 mg/L (≈ 24.9 µM) | – | Active | inactive | inactive | Active | inactive | 8 mg/L (≈ 19 µM) | Active | Active | – | inactive | inactive | 7.6 mg/L (≈ 18.1 µM) | – | inactive | Active | Active | inactive | Activity (Penicillium oxalicum [2]): inactive; Activity (Penicillium oxalicum [12]): inactive; EC50 (LNCaP): 6.6 mg/L (≈ 15.7 µM); Activity (Plasmodium falciparum [13]): >50%; EC50 (ZR-75-1): 6.7 mg/L (≈ 15.9 µM); Activity [17]: inactive; Activity (Penicillium oxalicum [18]): inactive; EC50 (Lu1): > 20 mg/L
– | CCN(CC)CCCC(C)Nc1ccnc2cc(Cl)ccc12 (centres undefined) [CHLOROQUINE] | – | – | – | – | – | – | – | – | – | – | – | – | – | 17.4 mg/L (≈ 54.4 µM) | – | – | – | – | – | –
– | CCCCCCCC/C=C(\Br)C(O)C(Br)Br (centres undefined) | – | 5 mm | inactive | inactive | – | inactive | inactive | – | Active | Active | 8 mm | – | Active | – | 8 mm | Active | Active | inactive | inactive | Activity (Penicillium oxalicum [23]): inactive; IC50 [27]: ≥ 200 µM
77.2% | CCC[C@@H](O)C1=C(Br)[C@@](CI)(OC)OC1=O | – | 10 mm | inactive | inactive | inactive | inactive | inactive | – | Active | Active | 16 mm | inactive | Active | – | 14 mm | Active | Active | Active | inactive | –
5.8% | CCC[C@@H](O)C1=C(Br)/C(=C\I)OC1=O | – | – | – | – | – | – | – | – | – | – | – | – | – | – | – | – | – | – | – | –

Compound | Activity [10] | EC50 (KB [1]) | zone of inhibition at 1 µg/disc (Penicillium oxalicum [2]) | Activity (Escherichia coli [3]) | Activity (Penicillium oxalicum [4]) | Activity (Bacillus subtilis [5]) | Activity (Micrococcus luteus [6]) | Activity (Escherichia coli [7]) | EC50 (KB [8]) | Activity (Micrococcus luteus [9]) | Activity (Micrococcus luteus [11]) | zone of inhibition at 5 µg/disc (Penicillium oxalicum [12]) | Activity (Micrococcus luteus [14]) | Activity (Bacillus subtilis [15]) | EC50 (KB [16]) | zone of inhibition at 10 µg/disc (Penicillium oxalicum [18]) | Activity (Bacillus subtilis [19]) | Activity (Escherichia coli [20]) | Activity (Escherichia coli [21]) | Activity (Bacillus subtilis [22]) | further results
CCC[C@@H](OC(C)=O)C1=C(Br)[C@@](OC)(C(Br)Br)OC1=O | 22.7% | 3.9 mg/L (≈ 8.14 µM) | 6 mm | inactive | inactive | inactive | inactive | inactive | 6.2 mg/L (≈ 12.9 µM) | Active | Active | 14 mm | inactive | Active | 4.1 mg/L (≈ 8.56 µM) | 16 mm | Active | inactive | inactive | inactive | EC50 (LNCaP): 3.6 mg/L (≈ 7.52 µM); IC50 (Plasmodium falciparum [24]): 5 mg/L (≈ 10.4 µM); selectivity ratio [25]: 1; EC50 (ZR-75-1): 2.8 mg/L (≈ 5.85 µM); Activity [17]: inactive; IC50 (Plasmodium falciparum [26]): > 10 mg/L; EC50 (Lu1): > 20 mg/L
CCC[C@@H](OC(C)=O)C1=C(Br)[C@](OC)(C(Br)Br)OC1=O | 87.5% | 5.3 mg/L (≈ 11.1 µM) | 4 mm | inactive | inactive | inactive | inactive | inactive | 6.1 mg/L (≈ 12.7 µM) | inactive | inactive | 8 mm | inactive | inactive | 6.1 mg/L (≈ 12.7 µM) | 9 mm | inactive | inactive | inactive | inactive | EC50 (LNCaP): 4.5 mg/L (≈ 9.4 µM); IC50 (Plasmodium falciparum [24]): 3.8 mg/L (≈ 7.93 µM); selectivity ratio [25]: 2; EC50 (ZR-75-1): 3.8 mg/L (≈ 7.93 µM); Activity [17]: inactive; IC50 (Plasmodium falciparum [26]): > 10 mg/L; EC50 (Lu1): > 20 mg/L
CCC[C@@H](O)C1=C(Br)[C@](CI)(OC)OC1=O | 55.7% | > 20 mg/L | 2 mm | inactive | inactive | inactive | inactive | inactive | > 20 mg/L | Active | Active | 6 mm | inactive | inactive | > 20 mg/L | 6 mm | Active | Active | Active | inactive | EC50 (LNCaP): 9.1 mg/L (≈ 22.5 µM); Activity (Plasmodium falciparum [13]): >50%; EC50 (ZR-75-1): 6.4 mg/L (≈ 15.8 µM); Activity [17]: inactive; EC50 (Lu1): > 20 mg/L
